Assay results from PubChem BioAssay AID617 (SRMLSC, 2007).
The whole screen tested about 1,300 compounds, of which about 1,200 (92%) were called active. How the calls were made is not given here. The set was probably picked from earlier hits. Only a sample is shown. Results with a measured potency or affinity are listed apart.

assay: growth inhibitors of E. coli tolC mutant, dose response, strain BW25113 ΔtolC::kan (AID 617); conditions: OD615, at 100 µM (top of the series); growth inhibition: at the top concentration
Procedure, shortened: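 Test system: E. coli BW25113 ΔtolC::kan bacteria / Buffer or medium: kanamycin-containing LB broth, 50 µg/mL / Compound: serial dilution series of compound / Incubation: bacterial growth with compound for 20 h, 37 °C / Measured by: OD615 / Read-out basis: growth-inhibition IC50 from four-parameter logistic curve, bounds set to 0% and 100%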

Growth inhibition, inactive:
O=C(COc1ccc(Cl)cc1)Nc1nc(-c2cccs2)cs1 4.58%
COc1cc(C(=O)Nc2nc(-c3cccs3)cs2)cc(OC)c1OC -4.94%
CC(C)n1c(C(=O)OCC(=O)NCc2ccc3c(c2)OCO3)cc2occc21 2.76% [OD615, at 50 µM]
CCOC(=O)c1c(N)sc2c(OC)c(Br)ccc12 6.86%
O=C(C1CCN(Cc2cc(Cl)ccc2O)CC1)N1CCN(Cc2ccccc2)CC1 17.7%
CCCCCCn1c(CN2CCCC(C)C2)nc2c1c(=O)n(C)c(=O)n2C (stereo not drawn) 13.4%
Cc1ccc(N(CC(=O)Nc2ccc3c(c2)OCCO3)S(=O)(=O)c2c(C)noc2C)cc1 -0.82%
COc1ccccc1N1CCN(C(=O)c2oc3cc(C)c(C)cc3c2C)CC1 9.06%
COc1ccccc1N1CCN(C(=O)c2cc(-c3ccc(Br)cc3)on2)CC1 9.47%
Cc1ccc(-c2noc(CCC(=O)N3CCN(c4cccc(C(F)(F)F)c4)CC3)n2)cc1 14.7%
Cc1ccc(-c2nnn(CC(=O)N(Cc3cccs3)C(C(=O)NC(C)(C)C)c3ccco3)n2)o1 (stereo not drawn) 1.07%
Cc1ccc(-c2noc(CN3CCN(c4ccccc4F)CC3)n2)cc1 -0.74%
C=C(C)COc1ccc(-c2[nH]ncc2-c2ccc(OC)c(OC)c2)c(O)c1 -0.5%
COc1ccc(-c2cnc(N)n2CC2CCCO2)cc1 (stereo not drawn) 14.5%
COc1cc(OC)cc(-n2nnnc2SCC(=O)N2CCCc3ccccc32)c1 19.5%
Cn1c(-c2ccc3c(c2)OCO3)cnc1N -13.1%
CCCCCc1c(C)nc(Nc2ccccc2)[nH]c1=O 15.3% [OD615, at 50 µM]
Cc1nn(-c2ccccc2)c2[nH]c(=O)c(CNCc3ccc4c(c3)OCO4)cc12 -1.75%
CCOC(=O)C1(N(CC)CC)Sc2cc(C)ccc2NC1=O (stereo not drawn) -1.68%
Cc1cc(=O)oc2c1ccc1oc(/C(=N/O)c3ccccc3)c(C)c12 16.5% [OD615, at 50 µM]
CN(C)Cc1nc2c(c(=O)[nH]1)C1(CCCCC1)Cc1ccccc1-2 11.3%
Clc1ccc(Cn2ncc3c(N4CCCCC4)ncnc32)c(Cl)c1 13.9%
COc1ccc(-c2csc(N(CC3CCCO3)C(=O)c3ccco3)n2)cc1 (stereo not drawn) 9.23%
CN1/C(=C\C(=O)c2cccs2)Sc2ccccc21 13.4%
CCOC(=O)c1ccc(NS(=O)(=O)c2ccc(SC)cc2)cc1 5.09%
O=C(c1cc(C2CC2)on1)N1CCN(C(c2ccccc2)c2ccccc2)CC1 -3.08%
CC(C)n1c2ccccc2c2nc3ccccc3nc21 10.9%
CCOC(=O)C1CCN(Cc2cn[nH]c2-c2ccc(C)cc2)CC1 -2.61%
